ChEMBL document CHEMBL1759916, “Bicyclo[2.2.2]octyltriazole inhibitors of 11β-hydoxysteroid dehydrogenase type 1. Pharmacological agents for the treatment of metabolic syndrome” (Bioorg Med Chem Lett, 2011)

Legend:
[1] = molecular target: 11-beta-hydroxysteroid dehydrogenase 1 (Homo sapiens, UniProt P28845); assay: Inhibition of human 11beta-HSD1 expressed in CHO-K1 cells assessed as conversion of [3H]-cortisone to [3H]-cortisol by scintillation proximity assay; format: cell-based
Outline: (§1)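 Scintillation proximity assay (SPA). IC50 values are the average of two determinations.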

[2] = molecular target: 11-beta-hydroxysteroid dehydrogenase 1 (Mus musculus, UniProt P50172); assay: Inhibition of mouse 11beta-HSD1 expressed in CHO-K1 cells assessed as conversion of [3H]-cortisone to [3H]-cortisol by scintillation proximity assay; format: cell-based
Mus musculus [3] = assay: Inhibition of 11beta-HSD1 in ICR mouse assessed as inhibition of conversion of [3H]-cortisone to [3H]-cortisol at 10 mg/kg, po administered 4 hrs before [3H]-cortisone challenge; format: functional
Outline: (§2)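 Mouse pharmacodynamic model. Compound given 10 mg/kg PO, then 3H-cortisone by tail vein injection 1, 4 or 16 h after dosing. […] Plasma compound levels were measured after the PD studies.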

[4] = molecular target: T1, 11-beta-hydroxysteroid dehydrogenase type 2 (Mus musculus, UniProt P51661); assay: Inhibition of mouse 11beta-HSD2 expressed in CHO-K1 cells assessed as conversion of [3H]-cortisol to [3H]-cortisone by scintillation proximity assay; format: cell-based; outline: as §1
T1 sequence (P51661 whole entry): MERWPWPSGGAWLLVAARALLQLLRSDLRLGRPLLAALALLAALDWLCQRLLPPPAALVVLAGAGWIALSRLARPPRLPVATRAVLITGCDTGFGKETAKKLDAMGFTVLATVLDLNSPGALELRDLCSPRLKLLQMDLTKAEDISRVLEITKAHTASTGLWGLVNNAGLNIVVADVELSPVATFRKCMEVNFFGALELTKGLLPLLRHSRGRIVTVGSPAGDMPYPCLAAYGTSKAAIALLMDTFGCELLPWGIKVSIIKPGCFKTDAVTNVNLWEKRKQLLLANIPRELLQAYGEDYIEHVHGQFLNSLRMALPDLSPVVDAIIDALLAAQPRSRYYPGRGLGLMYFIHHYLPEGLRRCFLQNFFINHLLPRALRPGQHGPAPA

Mus musculus [5] = assay: Inhibition of 11beta-HSD1 in ICR mouse assessed as inhibition of conversion of [3H]-cortisone to [3H]-cortisol at 10 mg/kg, po administered 16 hrs before [3H]-cortisone challenge; format: functional; outline: as §2
[6] = molecular target: T2, 11-beta-hydroxysteroid dehydrogenase type 2 (Homo sapiens, UniProt P80365); assay: Inhibition of human 11beta-HSD2 expressed in CHO-K1 cells assessed as conversion of [3H]-cortisol to [3H]-cortisone by scintillation proximity assay; format: cell-based
T2 sequence (P80365 whole entry): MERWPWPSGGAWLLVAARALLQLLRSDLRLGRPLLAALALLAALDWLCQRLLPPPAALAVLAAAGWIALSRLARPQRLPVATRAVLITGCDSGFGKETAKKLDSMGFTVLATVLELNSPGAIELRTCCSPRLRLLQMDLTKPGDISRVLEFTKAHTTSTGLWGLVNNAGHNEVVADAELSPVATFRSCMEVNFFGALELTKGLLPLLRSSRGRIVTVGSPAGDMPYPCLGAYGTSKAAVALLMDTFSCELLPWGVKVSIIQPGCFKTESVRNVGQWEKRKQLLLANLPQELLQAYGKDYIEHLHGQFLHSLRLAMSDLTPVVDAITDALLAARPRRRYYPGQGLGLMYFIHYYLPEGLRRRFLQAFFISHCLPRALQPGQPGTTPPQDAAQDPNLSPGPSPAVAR

[7] = Clearance in C57 mouse at 2 mg/kg, iv; format: ADME, organism-based; set-up: dose 2 mg/kg, route intravenous; settings: in vivo
Outline: (§3)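 Mouse PK from 2 mg/kg IV and 10 mg/kg oral dosing. The PO AUC is reported normalized to dose.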

[8] = Bioavailability in C57 mouse at 2 mg/kg, iv and 10 mg/kg, po; format: ADME, organism-based; settings: in vivo; outline: as §3

11-beta-hydroxysteroid dehydrogenase 1 (Mus musculus, UniProt P50172), sequence (P50172 whole entry): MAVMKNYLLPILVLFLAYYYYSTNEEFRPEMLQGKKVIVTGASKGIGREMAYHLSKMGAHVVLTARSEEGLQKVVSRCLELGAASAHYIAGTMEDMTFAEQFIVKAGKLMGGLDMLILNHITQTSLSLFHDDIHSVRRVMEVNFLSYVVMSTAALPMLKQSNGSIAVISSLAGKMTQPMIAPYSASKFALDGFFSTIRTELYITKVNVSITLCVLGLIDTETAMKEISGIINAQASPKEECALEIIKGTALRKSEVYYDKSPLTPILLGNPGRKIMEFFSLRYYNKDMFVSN
11-beta-hydroxysteroid dehydrogenase 1 (Homo sapiens, UniProt P28845), sequence (P28845 whole entry): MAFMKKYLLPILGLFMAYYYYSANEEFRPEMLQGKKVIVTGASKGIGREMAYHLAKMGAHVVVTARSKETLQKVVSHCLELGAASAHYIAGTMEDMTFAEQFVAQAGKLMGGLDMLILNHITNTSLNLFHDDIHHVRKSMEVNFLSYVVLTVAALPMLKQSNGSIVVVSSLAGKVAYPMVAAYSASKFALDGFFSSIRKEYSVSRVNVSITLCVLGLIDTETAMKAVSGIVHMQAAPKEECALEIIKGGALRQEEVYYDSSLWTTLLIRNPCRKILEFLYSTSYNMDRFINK

| Structure (SMILES) | IC50 [1] [nM] | IC50 [2] [nM] | inhibition in vivo at 10 mg/kg (Mus musculus [3]) [%] | IC50 [4] [nM] | inhibition in vivo at 10 mg/kg (Mus musculus [5]) [%] | IC50 [6] [nM] | clearance [7] [mL/min/kg] | bioavailability [8] [%] |
| --- | --- | --- | --- | --- | --- | --- | --- | --- |
| CCCS(=O)(=O)NCC12CCC(c3nnc(-c4ccccc4C(F)(F)F)n3C)(CC1)CC2 | 8.1 | 1 | 93 | > 4000 | 7 | > 4000 |  |  |
| CCS(=O)(=O)CCC12CCC(c3nnc(-c4ccc(Cl)cc4)n3C)(CC1)CC2 | 2800 | > 4000 |  | > 4000 |  | > 4000 |  |  |
| CC(O)CCCC12CCC(c3nnc(-c4ccccc4C(F)(F)F)n3C)(CC1)CC2 (stereo not drawn) | < 1 | 1.7 | 97 | > 4000 |  | > 1000 | 88 | 21 |
| Cn1c(-c2ccccc2C(F)(F)F)nnc1C12CCC(CNS(C)(=O)=O)(CC1)CC2 | 30 | 4 | 73 | > 4000 | 27 | > 4000 |  |  |
| CC(F)CCCC12CCC(c3nnc(-c4ccccc4C(F)(F)F)n3C)(CC1)CC2 (stereo not drawn) | < 1 | < 1 | 96 | > 4000 | 51 | 1300 |  |  |
| Cn1c(-c2ccccc2C(F)(F)F)nnc1C12CCC(CCS(=O)(=O)C(C)(C)C)(CC1)CC2 | 5.4 | 6.3 | 65 | > 4000 | 10 | > 4000 |  |  |
| CCS(=O)(=O)CCC12CCC(c3nnc(-c4ccccc4Cl)n3C)(CC1)CC2 | 7.5 |  | 87 | > 4000 | 74 | > 4000 |  |  |
| CCS(=O)(=O)CC12CCC(c3nnc(-c4ccccc4C(F)(F)F)n3C)(CC1)CC2 |  | 4 | 94 |  | 80 |  |  |  |
| Cn1c(-c2ccccc2C(F)(F)F)nnc1C12CCC(CCS(=O)(=O)C(F)(F)F)(CC1)CC2 | 6.1 | 2.2 | 81 | > 4000 | 78 | > 4000 |  |  |
| CCCCCC12CCC(c3nnc(-c4ccccc4C(F)(F)F)n3C)(CC1)CC2 | 1.8 |  | 98 | > 4000 |  | 1300 | 273 | 20 |
| CC(=O)CCCC12CCC(c3nnc(-c4ccccc4C(F)(F)F)n3C)(CC1)CC2 | 1.2 | 1.3 | 90 | > 4000 | 32 | 4000 | 21 | 25 |
| Cn1c(-c2ccccc2C(F)(F)F)nnc1C12CCC(CCS(=O)(=O)CC(F)(F)F)(CC1)CC2 | 3.7 | 1.5 | 74 | > 4000 | 67 | 1600 |  |  |
| CCOCC12CCC(c3nnc(-c4ccccc4C(F)(F)F)n3C)(CC1)CC2 | 4 | 2 | 44 | > 4000 | 3 | > 4000 |  |  |
| Cn1c(-c2ccccc2C(F)(F)F)nnc1C12CCC(COc3ccc(S(C)(=O)=O)cc3)(CC1)CC2 | 1 | 2 | 79 | > 4000 | 28 | > 4000 |  |  |
| Cn1c(-c2ccccc2C(F)(F)F)nnc1C12CCC(CCS(C)(=O)=O)(CC1)CC2 | 11 | 4.1 | 96 | > 4000 | 63 | > 4000 |  |  |
| CCS(=O)(=O)CCC12CCC(c3nnc(-c4ccccc4Br)n3C)(CC1)CC2 | 10 |  | 86 | > 4000 | 65 | > 4000 |  |  |
| Cn1c(-c2ccccc2C(F)(F)F)nnc1C12CCC(CCS(=O)(=O)c3ccccc3)(CC1)CC2 | 4.4 | 1.6 | 69 | > 4000 | 6 | > 4000 |  |  |
| CC[S+]([O-])CCC12CCC(c3nnc(-c4ccccc4C(F)(F)F)n3C)(CC1)CC2 (stereo not drawn) | 4.1 | 10 | 90 | > 4000 | 72 | > 4000 |  |  |
| CCS(=O)(=O)CCC12CCC(c3nnc(-c4ccccc4F)n3C)(CC1)CC2 |  |  |  | > 4000 |  | > 4000 |  |  |
| CCSCCC12CCC(c3nnc(-c4ccccc4C(F)(F)F)n3C)(CC1)CC2 | 3.3 | 3.9 | 79 | > 4000 | 72 | > 4000 |  |  |
| COCCCCC12CCC(c3nnc(-c4ccccc4C(F)(F)F)n3C)(CC1)CC2 | 2 | 2 | 76 | > 4000 | 1 | 4000 |  |  |
| CCS(=O)(=O)CCC12CCC(c3nnc(-c4ccccc4C)n3C)(CC1)CC2 |  |  | 86 | > 4000 | 30 | > 4000 |  |  |
| CC(C)S(=O)(=O)CCC12CCC(c3nnc(-c4ccccc4C(F)(F)F)n3C)(CC1)CC2 | 4.1 | 3.6 | 88 | > 4000 | 59 | > 4000 |  |  |
| CCS(=O)(=O)CCC12CCC(c3nnc(-c4cccc(Cl)c4)n3C)(CC1)CC2 | 900 | 1100 |  | > 4000 |  | > 4000 |  |  |
| Cn1c(-c2ccccc2C(F)(F)F)nnc1C12CCC(CCS(=O)(=O)c3ccc(F)cc3)(CC1)CC2 | 5.5 | 1.8 | 63 | > 4000 | 2 | > 4000 |  |  |
| CCS(=O)(=O)CCCC12CCC(c3nnc(-c4ccccc4C(F)(F)F)n3C)(CC1)CC2 [MK-0736] | 3.2 | 2.4 | 92 | > 4000 | 63 | > 4000 |  |  |
| CCS(=O)(=O)CCC12CCC(c3nnc(-c4ccc(O)cc4Cl)n3C)(CC1)CC2 | 2.8 | 3 | 26 | > 4000 | 14 | > 4000 |  |  |
| CCCS(=O)(=O)CCC12CCC(c3nnc(-c4ccccc4C(F)(F)F)n3C)(CC1)CC2 | 5.1 | 6.7 | 89 | > 4000 | 47 | > 4000 |  |  |
| CCS(=O)(=O)NCC12CCC(c3nnc(-c4ccccc4C(F)(F)F)n3C)(CC1)CC2 | 20 | 2.9 | 95 | > 4000 | 50 | > 4000 |  |  |
| CCS(=O)(=O)CCCCC12CCC(c3nnc(-c4ccccc4C(F)(F)F)n3C)(CC1)CC2 | 1.6 | 1.8 | 90 | > 4000 | 58 | > 4000 |  |  |
